Source: ChEMBL document CHEMBL1145228, “Anti-coxsackievirus B3 activity of 2-amino-3-nitropyrazolo[1,5-a]pyrimidines and their analogs” (Bioorg Med Chem Lett, 2005)
Converted amounts (≈) assume the structure as drawn.

Experiments:
HeLa = test: Inhibitory concentration against Coxsackievirus B3 in HeLa cells; format: functional, cell-based; details: Homo sapiens
L929 = test: Growth inhibitory concentration against mouse fibroblast cells; format: functional
Summary of the method: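 L-929 fibroblasts (1 × 10^4) added to 10 twofold dilutions and incubated 72h at 37°C, 5% CO2; growth measured by optical density after methylene blue staining; GI50 reported.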

[1] = Cytotoxic concentration against human cervix carcinoma cells
Summary of the method: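 Confluent HeLa monolayers exposed 72h (37°C, 5% CO2) to twofold serial dilutions in duplicate; cells fixed and stained with crystal violet–formalin, read spectrophotometrically; CC50 = 50% cytotoxic concentration.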

K562 = test: Growth inhibitory concentration against human chronic myeloid leukemic cells; format: functional
Summary of the method: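 K-562 suspension cells (1 × 10^4) exposed to 10 twofold dilutions for 72h at 37°C, 5% CO2; proliferation counted with an electronic cell analyzer (CASY); GI50 reported.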

[2] = Partition coefficient (logP); format: physicochemical; details: octanol/water
[3] = Therapeutic index (ratio of CC50 and IC50) was determined; format: cell-based; details: human, HeLa cells; read-out: TI
Summary of the method: (§1)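 TI computed by dividing mean HeLa CC50 (72h crystal violet cytotoxicity) by mean IC50 from the CVB3 CPE inhibition assay in HeLa cells.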

[4] = Therapeutic index (ratio of CC50 and IC50) was determined; NA denotes ''Not active''; format: cell-based; details: human, hela; summary of the method: as §1

Compound	IC50 (HeLa)	GI50 (L929)	CC50 [1]	GI50 (K562)	logP [2]	selectivity ratio [3]	TI [4]
Nc1nn2c(O)cc(CNNc3ccc(F)cc3)nc2c1[N+](=O)[O-]	5.81 µg/mL (≈ 17.4 µM)	41.4 µg/mL (≈ 124 µM)	> 100 µg/mL	19.7 µg/mL (≈ 59.1 µM)	2.65	> 17.2	–
CCN(CC)C(=S)SCc1cc(O)n2nc(N)c([N+](=O)[O-])c2n1	> 50 µg/mL	> 50 µg/mL	> 50 µg/mL	33.1 µg/mL (≈ 92.9 µM)	3.06	–	Not Active
CCN(CC)C(=O)N1CCN(Cc2cc(O)n3nc(N)c([N+](=O)[O-])c3n2)CC1	> 50 µg/mL	> 50 µg/mL	> 50 µg/mL	> 50 µg/mL	–	–	Not Active
Nc1nn2c(O)cc(CN3CCN(CCO)CC3)nc2c1[N+](=O)[O-]	> 50 µg/mL	> 50 µg/mL	> 50 µg/mL	> 50 µg/mL	–	–	Not Active
Nc1nn2c(O)cc(CN3CCN(C(c4ccccc4)c4ccccc4)CC3)nc2c1[N+](=O)[O-]	> 50 µg/mL	19.9 µg/mL (≈ 43.3 µM)	14.8 µg/mL (≈ 32.2 µM)	9 µg/mL (≈ 19.6 µM)	3.73	–	Not Active
NNCc1cc(O)n2nc(N)c([N+](=O)[O-])c2n1	66.5 µg/mL (≈ 278 µM)	35.2 µg/mL (≈ 147 µM)	42.6 µg/mL (≈ 178 µM)	26.5 µg/mL (≈ 111 µM)	0.42	–	Not Active
CCSC(N)NCc1cc(O)n2nc(N)c([N+](=O)[O-])c2n1 (centres undefined)	> 50 µg/mL	> 50 µg/mL	> 50 µg/mL	> 50 µg/mL	–	–	Not Active
NC(=NCc1cc(O)n2nc(N)c([N+](=O)[O-])c2n1)SCc1ccccc1	> 50 µg/mL	> 50 µg/mL	> 50 µg/mL	> 50 µg/mL	–	–	Not Active
Nc1nn2c(O)cc(CNNc3ccc(S(=O)(=O)O)cc3)nc2c1[N+](=O)[O-]	> 50 µg/mL	> 50 µg/mL	> 50 µg/mL	> 50 µg/mL	–	–	Not Active
Nc1nn2c(O)cc(-c3ccccc3)nc2c1[N+](=O)[O-]	29.6 µg/mL (≈ 109 µM)	> 50 µg/mL	> 100 µg/mL	> 50 µg/mL	2.54	> 3.4	–
Nc1nn2c(O)cc(-c3cc([N+](=O)[O-])c(Cl)cc3Cl)nc2c1[N+](=O)[O-]	3.94 µg/mL (≈ 10.2 µM)	> 50 µg/mL	> 100 µg/mL	> 50 µg/mL	2.77	> 25.6	–
Nc1nn2c(O)cc(CNCCO)nc2c1[N+](=O)[O-]	> 50 µg/mL	> 50 µg/mL	> 50 µg/mL	> 50 µg/mL	–	–	Not Active
Nc1nn2c(O)cc(CNNCCO)nc2c1[N+](=O)[O-]	> 50 µg/mL	> 50 µg/mL	> 50 µg/mL	> 50 µg/mL	–	–	Not Active
NC(=S)NNCc1cc(O)n2nc(N)c([N+](=O)[O-])c2n1	> 50 µg/mL	> 50 µg/mL	> 50 µg/mL	> 50 µg/mL	–	–	Not Active
COc1ccc(NNCc2cc(O)n3nc(N)c([N+](=O)[O-])c3n2)cc1	17.5 µg/mL (≈ 50.8 µM)	> 50 µg/mL	66.3 µg/mL (≈ 192 µM)	5.1 µg/mL (≈ 14.8 µM)	2.46	3.8	–
Nc1nn2c(O)cc(-c3ccccc3F)nc2c1[N+](=O)[O-]	20.3 µg/mL (≈ 70.4 µM)	> 50 µg/mL	66.5 µg/mL (≈ 230 µM)	> 50 µg/mL	2.34	3.2	–
Nc1nn2c(O)cc(CCl)nc2c1[N+](=O)[O-]	> 50 µg/mL	> 50 µg/mL	> 50 µg/mL	> 50 µg/mL	–	–	Not Active
Nc1nn2c(O)cc(-c3ccc(F)cc3)nc2c1[N+](=O)[O-]	50.3 µg/mL (≈ 174 µM)	> 50 µg/mL	> 100 µg/mL	> 50 µg/mL	2.34	> 2	–
